Screening data deposited in PubChem BioAssay by several laboratories.
STAT1 inh: STAT1 signaling inhibition | NIH 3T3 STAT1-luciferase reporter, IFN-gamma, luminescence | inhibition, % at 5.5 µM | 200,000 compounds, 0.35% hits | AID 920;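 active = inhibition above a set limit, the mean inhibition across all tested compounds plus 3 SD, cut at about 34% in these data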
STAT3 inh: STAT3 signaling inhibition; 190,000 compounds, 0.89% hits; inhibition, % at 5.5 µM; U3A cells, IL-6 STAT3-luciferase reporter, luminescence; host cell line lacks STAT1;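 active = inhibition above the mean inhibition across all screened compounds plus 3 SD, cut at about 44% in these data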
STAT1 act: increases IFN-gamma driven STAT1 reporter signal; activation (% of control), % at 5.5 µM; NIH 3T3 STAT1-luciferase reporter, luminescence; 100% = IFN-gamma alone, no compound; 200,000 compounds, 2.6% hits;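 active = activation above the screen-wide mean activation plus 3 SD, cut at about 130% in these data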
APP 5'UTR act: APP 5'UTR luciferase reporter activation | activation, % at 2 µM | SH-SY5Y APP 5'UTR luciferase reporter, luminescence; zero percent = DMSO vehicle wells | 190,000 compounds, 1% hits;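 active = activation above a set limit, based on mean plus 3 SD of controls, cut at about 140% in these data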
STAT3 activator: increases IL-6 driven STAT3 reporter signal | activation (% of control), % at 5.6 µM | AID 871 | 190,000 compounds, 0.91% hits | U3A cells, IL-6 STAT3-luciferase reporter, luminescence; 100% = signal with IL-6 EC80 alone;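 active = activation above the screen-wide mean of compound activation plus 3 SD, cut at about 130% in these data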
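Assay system – human STAT1-deficient U3A cells with stable STAT3-luciferase reporter · Also added – IL-6 (33 ng/mL) · Schedule – compound 1 h, then IL-6 6 h at 37 °C · Technique – reporter luminescence signal · Evaluation – % activation versus median of IL-6-stimulated wells · Benchmarks – IL-6-only wells as 100% reference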
NF-kB neuron act: NF-kB expression increase, human neuronal cells. NF-kB reporter expression; active compounds read high. fold change at 12.5 µM. 190,000 compounds, 1.6% hits. AID 1239; in the data active = fold change above about 3.3
Large screens that a line does not name were inactive. This is a sample that favours compounds with a hit; in the whole collection about 4.9% have one here.

OCC1CCCCN1C(=S)Nc1cccc(Cl)c1 (stereo not given)	STAT1 act 130
O=C(Nc1ccc2c(c1)OCCO2)NC1CCCCC1	STAT1 act 129, APP 5'UTR act 138, NF-kB neuron act 5.2
O=C(Nc1ccccc1)c1ccc(S(=O)(=O)N2CCCCC2)cc1	none
CCCCNC(=O)Nc1nc2ccc(CC)cc2s1	STAT1 act 144.3
CCc1ccc(NC(=O)COC(=O)/C=C/c2c(C)nn(C3CCS(=O)(=O)C3)c2Cl)cc1 (stereo not given)	none
CC(=O)CCc1ccc(Oc2nc(-c3cccnc3)nc3ccccc23)cc1	none
Cc1onc(-c2ccccc2Cl)c1C(=O)Nc1nc2c(s1)CCCC2	none
COc1cc(/C=C/C(=O)N2CCN(c3n[nH]c(=O)[nH]c3=O)CC2)cc(OC)c1OC	none
c1ccc(-c2noc(CC3CCCCC3)n2)cc1	STAT1 act 136
Nc1ccc(Sc2cnn(-c3ccccc3)c(=O)c2Cl)cc1	none
O=C1C2C3C=CC(C3)C2C(=O)N1c1ccncc1 (stereo not given)	none
CCN(C1CCCCC1)S(=O)(=O)c1ccc(S(=O)(=O)NCCc2ccncc2)cc1	none
CC(=O)Nc1cccc(NC(=O)c2oc3ccccc3c2C)c1	STAT1 act 142
COc1cccc(C(=O)N=c2sc3cc(S(C)(=O)=O)ccc3n2C)c1	STAT1 act 132
CC(NC(=O)Nc1ccccc1F)C(C)(C)C (stereo not given)	none
Oc1ccc(-c2csc(NCc3ccco3)n2)cc1	NF-kB neuron act 3.7
CN(C)CCN(C(=O)c1ccccc1Cl)c1nc2c(Cl)cccc2s1	none
Cc1ccc(CSCCNC(=O)c2ccc(Cl)c(S(=O)(=O)N3CCOCC3)c2)cc1	none
O=C(OCc1nc2ccccc2s1)c1cc2ccccc2oc1=O	STAT3 activator 134
Cc1c(CN(C)C)c2c(n1C)C(=O)c1ccc(Br)cc1-2	NF-kB neuron act 3.3
O=C(O)CSCC(=O)Nc1ccc(C2CCCCC2)cc1	STAT1 inh 52, STAT3 inh 93
Cc1ccc(N=Cc2sc(O)c3ccccc23)c(C)c1	STAT1 act 147.3
O=C(NC12CC3CC(CC(C3)C1)C2)c1ccc(-c2ccc(Br)cc2)o1	STAT1 act 144
O=C(/C=C/Sc1ccccc1)c1ccccc1	NF-kB neuron act 5.22
CCNc1nc(-c2ccc(Cl)cc2)cs1	STAT1 act 149, APP 5'UTR act 148, NF-kB neuron act 3.8
CCC(CO)Nc1ncnc2c1cnn2-c1ccc(Cl)cc1 (stereo not given)	STAT1 act 147, APP 5'UTR act 162
Cc1nc(NC2=NCN(CCc3ccccc3)CN2)nc2c(C)cccc12	STAT3 activator 157.7 (no result: NF-kB neuron act)
O=C1OC(c2ccccc2)=N/C1=C\N1CCCCC1	STAT1 act 143
COc1cc2[nH]c3c(=O)n4c(nc3c2cc1OC)SCCC4	STAT1 inh 48, STAT3 inh 77
O=C(NNC(=S)Nc1ccc(F)c(Cl)c1)c1ccccc1Br	none
O=[N+]([O-])c1cc(-c2ccc(C(=S)N3CCOCC3)o2)ccc1Cl	none
Clc1ccc(-c2cc(CSc3ccccc3)on2)cc1	STAT1 act 136, NF-kB neuron act 6.2 (no result: APP 5'UTR act)
Cc1ccc(NC(=O)CSCC(=O)O)cc1	none
CC1CCC(NC(=O)c2ccc3nc[nH]c3c2)CC1 (stereo not given)	STAT1 act 129
O=C1NC(=O)/C(=C\c2ccc(O)cc2O)S1	none
CCOC(=O)c1cc(-c2ccccc2)n(CCC(=O)N2CCN(c3ccccn3)CC2)c1C	none
COc1ccc(/C=C2\SC(=O)N(CCNC(=O)CCS(=O)(=O)c3ccc(C)cc3)C2=O)cc1	STAT1 act 130.6
CCOc1ccc(/C(O)=C2/C(=O)C(=O)N(CC3CCCO3)C2c2cccs2)cc1 (stereo not given)	none
CCn1c([N+](=O)[O-])nc2c1c(=O)[nH]c(=O)n2C	NF-kB neuron act 4.8
O=C(/C(C=Nc1cccc(C(F)(F)F)c1)=C(/O)c1ccco1)C(F)(F)F	none
CCn1nc(C)c(NC(=O)c2cnn3c(C(F)F)cc(-c4ccccc4)nc23)c1C	none
Cc1c(CN(C)C)c2c(n1Cc1ccccc1)C(=O)c1ccc(Br)cc1-2	none
O=C(Nc1nnc(Cc2ccccc2)s1)c1cccs1	none
COc1cc(/C=C(/C(=O)c2cccs2)c2nc3ccccc3[nH]2)cc(OC)c1O	NF-kB neuron act 10
CC(C)(C)C(=O)NC(=S)Nc1cccc(C(=O)O)c1	STAT1 act 130.9 (no result: NF-kB neuron act)
CCN(CC)c1ccc(C=Nc2ccccc2)c(O)c1	none
CN(C)S(=O)(=O)c1ccc(C(=O)OCC(=O)NCc2ccco2)cc1	none
